ChEMBL document CHEMBL3259534, “Diterpenoids from Croton laui and their cytotoxic and antimicrobial activities” (J Nat Prod, 2014)
In brackets after ≈: the same amount, converted by molar mass.

Assays:
HL-60 = assay: Cytotoxicity against human HL60 cells after 72 hrs by MTT assay; assay type: functional, cell-based; conditions: HL-60, 72 h
Summary of the method: (§1)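 MTT viability assay on HL-60 human premyelocytic leukemia cells and P-388 murine leukemia cells. Adriamycin was included as the positive control.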

P388 = assay: Cytotoxicity against mouse P388 cells after 72 hrs by MTT assay; assay type: functional, cell-based; conditions: P388, 72 h; summary of the method: as §1
Staphylococcus aureus = assay: Antimicrobial activity against Staphylococcus aureus ATCC 25923 by microdilution method; assay type: functional
Summary of the method: (§2)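 In vitro antibacterial test by microdilution. Strains were drawn from a panel of Gram-positive and Gram-negative bacteria. Ofloxacin was run as the positive control. The read-out is MIC.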

[1] = test system: Staphylococcus epidermidis; assay: Antimicrobial activity against Staphylococcus epidermidis ATCC 12228 by microdilution method; assay type: functional; summary of the method: as §2
Kocuria rhizophila = assay: Antimicrobial activity against Micrococcus luteus ATCC 9341 by microdilution method; assay type: functional; summary of the method: as §2
Bacillus subtilis = assay: Antimicrobial activity against Bacillus subtilis CMCC 63501 by microdilution method; assay type: functional
Escherichia coli = assay: Antimicrobial activity against Escherichia coli ATCC 25922 by microdilution method; assay type: functional; summary of the method: as §2
Shigella flexneri = assay: Antimicrobial activity against Shigella flexneri ATCC 12022 by microdilution method; assay type: functional; summary of the method: as §2
Pseudomonas aeruginosa = assay: Antimicrobial activity against Pseudomonas aeruginosa ATCC 14502 by microdilution method; assay type: functional; summary of the method: as §2
Candida albicans = assay: Antimicrobial activity against Candida albicans ATCC 1600 by agar dilution method; assay type: functional
Summary of the method: (§3)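 In vitro antifungal test by agar dilution against a panel of yeasts and dermatophytes. Amphotericin B served as the positive control. Activity is reported as MIC.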

Saccharomyces = assay: Antimicrobial activity against Saccharomyces sake ATCC 26421 by agar dilution method; assay type: functional; summary of the method: as §3
Nannizzia gypsea = assay: Antimicrobial activity against Microsporum gypseum ATCC 14683 by agar dilution method; assay type: functional; summary of the method: as §3
Trichophyton rubrum = assay: Antimicrobial activity against Trichophyton rubrum ATCC 10218 by agar dilution method; assay type: functional; summary of the method: as §3

MIC (Staphylococcus aureus)	MIC [1]	MIC (Kocuria rhizophila)	MIC (Bacillus subtilis)	MIC (Escherichia coli)	MIC (Shigella flexneri)	MIC (Pseudomonas aeruginosa)	MIC (Candida albicans)	MIC (Saccharomyces)	MIC (Nannizzia gypsea)	MIC (Trichophyton rubrum)	SMILES	IC50 (HL-60)	IC50 (P388)
> 150 µM	> 150 µM	> 150 µM	> 150 µM	> 150 µM	> 150 µM	> 150 µM	> 150 µM	> 150 µM	> 150 µM	> 150 µM	COC(=O)C1=CCC[C@@H]2[C@]13CC[C@H](C)[C@@]21C[C@H](c2ccoc2)O[C@H]1O[C@H]3O	≥ 10 µM	≥ 10 µM
> 150 µM	> 150 µM	> 150 µM	> 150 µM	> 150 µM	> 150 µM	> 150 µM	> 150 µM	> 150 µM	> 150 µM	> 150 µM	C=C1C[C@H](OC(C)=O)[C@]23C(C(=O)OC)=CCC[C@H]2[C@]12C[C@H](c1ccoc1)O[C@H]2O[C@@H]3O	≥ 10 µM	≥ 10 µM
> 150 µM	> 150 µM	> 150 µM	> 150 µM	> 150 µM	> 150 µM	> 150 µM	> 150 µM	> 150 µM	> 150 µM	> 150 µM	C=C1CC[C@H]2[C@](C)(CO)[C@H](O)CC[C@]2(C)[C@H]1C/C=C(\C)C=O	≥ 10 µM	≥ 10 µM
> 150 µM	> 150 µM	> 150 µM	> 150 µM	> 150 µM	> 150 µM	> 150 µM	> 150 µM	> 150 µM	> 150 µM	> 150 µM	C=C1CC[C@]23C(C(=O)OC)=CCC[C@H]2[C@]12C[C@H](c1ccoc1)O[C@H]2O[C@H]3O (relative stereo)	≥ 10 µM	≥ 10 µM
> 150 µM	> 150 µM	> 150 µM	> 150 µM	> 150 µM	> 150 µM	> 150 µM	> 150 µM	> 150 µM	> 150 µM	> 150 µM	C/C(=C\CO)[C@@H]1C[C@@H]2[C@@]3(C)CCCC(C)(C)[C@@H]3C[C@H](O)[C@@]2(C)O1	≥ 10 µM	≥ 10 µM
> 150 µM	> 150 µM	> 150 µM	> 150 µM	> 150 µM	> 150 µM	> 150 µM	> 150 µM	> 150 µM	> 150 µM	> 150 µM	C[C@@H]1CC[C@]2(C)[C@H](CC[C@@H](O)[C@]2(C)O)[C@@]1(C)CCc1ccoc1	≥ 10 µM	≥ 10 µM
> 150 µM	> 150 µM	> 150 µM	> 150 µM	> 150 µM	> 150 µM	> 150 µM	> 150 µM	> 150 µM	> 150 µM	> 150 µM	C=C1C[C@@H]2OC(=O)C3=CCC[C@H]4[C@]15C[C@H](c1ccoc1)O[C@H]5OC(=O)[C@]324 (relative stereo)	9.42 µM	7.45 µM
> 150 µM	> 150 µM	> 150 µM	> 150 µM	> 150 µM	> 150 µM	> 150 µM	> 150 µM	> 150 µM	> 150 µM	> 150 µM	COC(=O)C1=CCC[C@@H]2[C@]13CC[C@H](C)[C@@]21C[C@H](c2ccoc2)O[C@H]1O[C@@H]3O	≥ 10 µM	≥ 10 µM
> 150 µM	> 150 µM	> 150 µM	> 150 µM	> 150 µM	> 150 µM	> 150 µM	> 150 µM	> 150 µM	> 150 µM	> 150 µM	C[C@@H]1CC[C@]2(C)[C@H](CC[C@@H](O)[C@]2(C)O)[C@@]1(C)C[C@H](O)c1ccoc1	≥ 10 µM	≥ 10 µM
> 150 µM	> 150 µM	> 150 µM	> 150 µM	> 150 µM	> 150 µM	> 150 µM	> 150 µM	> 150 µM	> 150 µM	> 150 µM	C=C1CC[C@]23C(C(=O)OC)=CCC[C@H]2[C@]12C[C@H](c1ccoc1)O[C@H]2O[C@@H]3O (relative stereo)	≥ 10 µM	≥ 10 µM
43.4 µM (≈ 12.5 µg/mL)	43.4 µM (≈ 12.5 µg/mL)	43.4 µM (≈ 12.5 µg/mL)	43.4 µM (≈ 12.5 µg/mL)	–	–	–	–	–	–	–	CC1=CCC[C@@H]2[C@@](C)(CCC3=CCOC3)[C@H](C)CC[C@@]12C (relative stereo)	≥ 10 µM	≥ 10 µM
> 150 µM	> 150 µM	> 150 µM	> 150 µM	> 150 µM	> 150 µM	> 150 µM	> 150 µM	> 150 µM	> 150 µM	> 150 µM	C[C@@H]1C(=O)CC[C@H]2[C@@]1(C)CC[C@H]1C(=O)O[C@H](c3ccoc3)C[C@]21C (relative stereo)	≥ 10 µM	≥ 10 µM
> 150 µM	> 150 µM	> 150 µM	> 150 µM	> 150 µM	> 150 µM	> 150 µM	> 150 µM	> 150 µM	> 150 µM	> 150 µM	C=C1C[C@H](OC(C)=O)[C@]23C(C(=O)OC)=CCC[C@H]2[C@]12C[C@H](c1ccoc1)O[C@H]2O[C@H]3O	≥ 10 µM	≥ 10 µM
> 150 µM	> 150 µM	> 150 µM	> 150 µM	> 150 µM	> 150 µM	> 150 µM	> 150 µM	> 150 µM	> 150 µM	> 150 µM	C=C1[C@H](O)CC[C@@H]2[C@@]3(C)C[C@@H](c4ccoc4)OC(=O)[C@@H]3CC[C@@]12C (relative stereo)	≥ 10 µM	≥ 10 µM
